# High-throughput results deposited in PubChem BioAssay by The Scripps Research Institute Molecular Screening Center.
# TAAR1 antagonist = antagonists of human TAAR1; hit rate 1.5% among 360,000; Q96RJ0; inhibition, % at 3 µM; CHO RD-HGA16 TAAR1, Fluo-8 calcium fluorescence, antagonist;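 active = inhibition above a per-plate cutoff, the mean inhibition of test compounds on that plate plus 3 SD, cut at about 49% in these data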;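 also: 0% = DMSO plus EC80 beta-PEA response and 100% = DMSO alone without agonist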
# Target sequence (Q96RJ0 whole entry, looked up): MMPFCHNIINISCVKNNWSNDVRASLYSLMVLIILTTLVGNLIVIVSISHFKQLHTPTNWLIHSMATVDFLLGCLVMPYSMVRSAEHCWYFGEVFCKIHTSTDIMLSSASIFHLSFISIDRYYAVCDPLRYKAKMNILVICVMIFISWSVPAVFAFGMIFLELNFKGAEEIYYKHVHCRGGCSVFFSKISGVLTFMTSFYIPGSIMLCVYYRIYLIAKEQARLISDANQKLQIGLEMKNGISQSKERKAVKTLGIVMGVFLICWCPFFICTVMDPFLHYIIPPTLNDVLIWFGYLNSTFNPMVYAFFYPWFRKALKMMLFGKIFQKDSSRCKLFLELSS
#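 System: RD-HGA16 CHO cells with stable hTAAR1 and Gα16 | Probe or stimulus: EC80 β-phenethylamine stimulus | Dosing: 3 µM, single point | Times: Dye loading 75 min at 37 °C, then 30 min room temperature | Measured by: Fluo-8 calcium-sensitive fluorescence | Read-out basis: % inhibition of agonist calcium response | Replicates: n of 1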
# HCV NS3 hel inh = inhibitors of Hepatitis C virus NS3 helicase. NS3 helicase DNA unwinding, Cy5 molecular beacon fluorescence. hit rate 0.56% among 290,000. inhibition, % at 10.9 µM. AID 1800;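 active = inhibition above the mean of all tested compounds plus 3 SD, set per campaign, cut at about 35% in these data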;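 also: 0% = DMSO wells and 100% = thioflavine S control wells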
#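 System: HCV NS3 helicase fragment; control set: DMSO and thioflavine S; technique: Cy5 fluorescence at 0 and 60 min, beacon hairpin quenching; reagent: beacon DNA duplex substrate plus ATP; replicates: singlicate; schedule: 1 h reaction at 25 °C, ATP-initiated; medium: MOPS buffer pH 6.5 with MgCl2, DTT, Tween20, BSA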
# TAAR1 ag = human TAAR1 agonism; hit rate 0.99% among 360,000; AID 624467; Q96RJ0; CHO RD-HGA16 TAAR1, Fluo-8 calcium fluorescence; vehicle wells 0%, saturating PEA agonist 100%; activation, % at 3 µM;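 active = activation above the mean activation of all test compounds in the run plus 3 SD, cut at about 38% in these data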
#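 System: CHO-derived RD-HGA16 cells with stable Gα16 and human TAAR1 / Times: 17-24 h plating, Fluo-8 75 min 37 °C, 30 min RT / Technique: calcium-sensitive Fluo-8 signal, excitation 470-495, emission 515-575 nm / Measure: % activation relative to PEA EC100 response / Benchmarks: DMSO and PEA EC100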
# HCV core dimer = blocks dimerization of HCV core protein | inhibition, % at 5 µM | hit rate 0.33% among 300,000 | AID 1899 | TR-FRET GST/Flag-core106 dimerization, 1536-well;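 active = inhibition above the mean of all tested compounds plus 3 SD, set per screening campaign, cut at about 45% in these data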
#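 Assay system: Tagged HCV core106 pair (GST and Flag) | Buffer or medium: KF-containing HEPES buffer, pH 7.45, DTT, CHAPS, BSA | Also added: Eu donor and XL665 acceptor anti-tag antibodies | Dosing: One concentration, 5 µM, in 0.5% DMSO | Timing: 4 h at 22.5 °C | Technique: TR-FRET 671 and 617 nm emission | Repeats: Singlicate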
# rCAG RNA binder = binds r(CAG) RNA repeats; r(CAG) RNA repeat, TO-PRO-1 dye displacement fluorescence; inhibition, % at 3 µM; hit rate 1.3% among 370,000; AID 651821;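 active = inhibition above the plate cutoff, the mean of all test compounds on that plate plus 3 SD, cut at about 35% in these data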;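 also: 0% = DMSO alone and 100% = 100 µM mitoxantrone as full dye displacement; higher means more dye released from RNA so lower well fluorescence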
# An asterisk follows results filed as active; . = no result given. Shown are actives, neighbours in structure and some others; about 3.7% of the full set was active somewhere.
SMILES,TAAR1 antagonist,HCV NS3 hel inh,TAAR1 ag,HCV core dimer,rCAG RNA binder
CC(=NCCc1ccccc1)c1c(O)n(C)c(=O)n(C)c1=O,-26,-3,43*,0,-4
COc1cccc(C(c2nnnn2Cc2ccccc2)N2CCC3(CC2)C(=O)NCN3c2ccccc2)c1OC (stereo not given),54*,.,8,.,6
O=C1NC(=O)N(CCc2ccc(F)cc2)C(=O)/C1=C/c1cccs1,0,11,4,1,28
Nc1c(C(=O)NCCCc2ccccc2)c2nc3ccccc3nc2n1Cc1cccs1,-10,2,37*,-9,9
CCN(CC)CCC(=O)O[C@H]1CC[C@]2(C)C3CC[C@@]4(C)C(CC[C@]4(C)O)C3CC[C@H]2C1 (stereo not given in full),60*,.,43*,.,-2
COc1cc(O)c2c(c1)/C=C/C[C@H](O)[C@H](O)[C@@H](O)/C=C/C[C@H](C)OC2=O,.,.,.,.,2
NCCc1ccc(S(N)(=O)=O)cc1,-10,1,8,-1,1
CCC(=NCCc1c[nH]c2ccccc12)c1c(O)n(C)c(=O)n(C)c1=O,50*,-11,13,4,-4
N#CC1c2ccccc2-n2nncc2CN1C(=O)c1cccnc1 (stereo not given),.,.,.,.,2
CCOC(=O)c1c(NC(=O)c2c(N)n(CCCOC)c3nc4ccccc4nc23)sc2c1CCCC2,-3,27,10,1,7
O=C(CN1C(=O)CN=C(c2ccccc2)c2cc(Cl)ccc21)NC1CCCCC1,.,.,.,.,6
CC(=O)OC1C(=O)OCC23CCC4(C)OC4C2OC2CC(OC(=O)C=CC=CC(=O)OCCC1C)C3(C)C21CO1 (stereo not given),65*,.,12,.,1
CCOCCCn1c(N)c(C(=O)Nc2sc3c(c2C(=O)OC)CCCC3)c2nc3ccccc3nc21,64*,22,21,-2,25
COc1ccc(-n2nnnc2C(CCSC)N2CCC(n3c(=O)[nH]c4ccccc43)CC2)cc1 (stereo not given),55*,.,14,.,1
COC(=O)C(O)(c1ccc(NC(=S)NC(=O)c2ccc(Cl)cc2Cl)cc1)C(F)(F)F (stereo not given),54*,4,48*,0,-4
COc1ccc(-n2c(O)c(/C=C/C=Nc3ccccc3)c(=O)[nH]c2=O)cc1,33,7,63*,-8,-171
O=c1[nH]c2ccccc2n1C1CCN(C(CCc2ccccc2)c2nnnn2-c2ccc3c(c2)OCCO3)CC1 (stereo not given),55*,.,7,.,13
N#CC1c2ccccc2-n2nncc2CN1C(=O)c1ccc([N+](=O)[O-])o1 (stereo not given),.,.,.,.,1
COc1ccc2c3c([nH]c2c1)[C@H](C=C(C)C)N1C(=O)[C@@H]2CCCN2C(=O)[C@@H]1C3,.,.,.,.,0
C[C@]12CCC(=O)C[C@@H]1CC[C@@H]1[C@@H]2CC[C@@]2(C)[C@H]1CC[C@]2(C)O,.,-4,.,.,.
O=C1NC(=O)N(c2ccccc2F)C(=O)/C1=C/c1ccc(Sc2nc3ccccc3[nH]2)o1,57*,36,74*,5,46*
NCCc1ccccc1,81*,.,92*,0,-1
Cc1cc(C)cc(-n2c(C)cc(/C=C3\C(=O)NC(=O)N(C)C3=O)c2C)c1,-16,9,38*,17,6
COC(=O)C1=C(c2cccc3c2S(=O)(=O)c2ccccc2-3)C[C@@H]2CC[C@H]1N2C(=O)N1CCc2cc(OC)c(OC)cc2C1,51*,.,17,.,4
Cc1ccc(/C=C2/C(=O)NC(=O)N(CCc3ccc(F)cc3)C2=O)o1,28,24,39*,13,28
SMILES,TAAR1 antagonist,HCV NS3 hel inh,TAAR1 ag,HCV core dimer,rCAG RNA binder
COc1ccc(C(c2nnnn2-c2ccc3c(c2)OCCO3)N2CCC(n3c(=O)[nH]c4ccccc43)CC2)cc1 (stereo not given),59*,.,20,.,12
Cc1ccc(OC(=O)N(C)C[C@H]2OCc3cnnn3CCCC(=O)N([C@H](C)CO)C[C@H]2C)cc1,-37,.,3,.,0
CC[C@H](C(N)=O)N1CCCC1=O,.,.,.,.,1
O=C(O)c1cccc2c1NC(C(=O)O)C1CC(Sc3ccccc3[N+](=O)[O-])C(Cl)C21 (stereo not given),-7,35,0,-6,100*
CCC(=NCCc1c[nH]c2ccccc12)c1c(O)n(-c2ccc(C)cc2)c(=O)[nH]c1=O,-2,6,6,-1,-2
O=c1[nH]c(=O)n(C2CCCCC2)c(O)c1/C=C/C=Nc1ccccc1,43,12,39*,2,-19
O=C1NC(=O)N(CCc2ccc(F)cc2)C(=O)/C1=C/c1ccco1,-30,-1,12,10,74*
O=c1[nH]cc(N(CCCl)CCCl)c(=O)[nH]1,.,.,.,.,3
O=C1NC(=O)N(c2ccccc2)C(=O)/C1=C/c1ccc(Sc2ccccc2)o1,.,15,.,9,.
O=C(O)c1cc2ccccc2n1C1CCN(Cc2ccccc2)CC1,.,.,.,.,7
CC(C)C(NC(=O)OCc1ccccc1)P(=O)(Oc1ccccc1)Oc1ccccc1 (stereo not given),.,.,.,.,3
Cc1cccc(C)c1-n1nnnc1C(CCc1ccccc1)N1CCC(n2c(=O)[nH]c3ccccc32)CC1 (stereo not given),16,.,4,.,4
O=c1[nH]c(=O)n(-c2ccccc2)c(O)c1/C=C/C=Nc1ccccc1,6,7,13,-8,-63
CC(O)C1C=CC=CC(=O)OC2CC3OC4C5OC5(C)CCC4(COC(=O)C4OC4(C)C(O)CO1)C2(C)C31CO1 (stereo not given),-12,.,0,.,8
C=C(CO)CC1CC(O)[C@]2(C)OC3CC4OC5C[C@]6(C)O[C@]7(C)CCC8OC9C[C@]%10(C)OC%11C(C)=CC(=O)OC%11CC%10OC9C[C@@H](C)C8OC7CC6O[C@]5(C)C/C=C\C4OC3CC2O1 (stereo not given in full),-4,-4,0,-3,3
C=C(C=O)CC1CC(O)[C@]2(C)OC3CC4OC5C[C@]6(C)O[C@]7(C)CCC8OC9C[C@]%10(C)OC%11C(C)=CC(=O)OC%11CC%10OC9C[C@@H](C)C8OC7CC6O[C@]5(C)CC5OC5C4OC3CC2O1 (stereo not given in full),.,4,.,49*,.
COC1C(C)OC(OC2CC(C)(O)Cc3cc4c(c(O)c32)C(=O)c2c(O)cc3c(c2C4=O)OC2OC3(C)C(O)C(N(C)C)C2O)C(OC)C1(C)OC (stereo not given),39,.,47*,.,-43
CSCCC(c1nnnn1-c1ccc2c(c1)OCCO2)N1CCC2(CC1)C(=O)NCN2c1ccccc1 (stereo not given),54*,.,17,.,4
